The values that follow come from publication PMC7194030 (Science translational medicine, 2019).

For data set [1], the system named is C57bl/6 mice. The note with it: in vivo.
Data set [2] relates to Mx1-Cre Srsf2P95H/WT MDS mice. In kind it is in vivo. The note with it: for BFU-E self-renewal (splenic BFU-E colonies): daily treatment.
In data set [3] the test system is C57bl/6 mice. Description: Pharmacodynamics study. In kind it is in vivo, mouse. The gist of the method: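 PHZ hemolytic anemia model: female C57bl/6 mice, 8–10 weeks old, randomised to groups and given test compound at different doses or DMSO control intraperitoneally every day. Anemia induced with intraperitoneal PHZ (60 mg/kg). Complete blood counts taken. 7 to 10 mice per group.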

Data set [4] concerns murine BFU-Es. Description: RNA-seq of cultured BFU-Es. Type of data set: cell-based, mouse. The note with it: 100 μM oxyphenonium bromide or 3 nM PD102807. The gist of the method: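 BFU-Es FACS-sorted from E14.5 mouse fetal liver and cultured at 37°C in serum-free SFEM II with SCF, EPO, IGF-1 and dexamethasone. Treatments: test compound (100 μM or 3 nM), 100 nM dexamethasone, or DMSO. RNA extracted with a column kit, Illumina libraries prepared, sequenced on HiSeq 2500. Three to six replicates.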

Data set [5] relates to murine BFU-Es. Description: Mouse BFU-E culture system. Type of data set: cell-based. The note with it: for Percentage of Ter119+ cells with or without compound: day 14 of culture, flow cytometry; for BFU-E expansion: purified murine fetal liver BFU-Es, cell numbers counted days 0 to 9. The gist of the method: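 Cells are counted from day 0 to day 9 (three distinct samples; two-way ANOVA). At end of culture, cells are stained with anti-Ter119 and Ter119+ percentage is measured by flow cytometry (three samples; one-tailed t test).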

For a further data set, the system named is human CD34+ HSPC. Put plainly: Human CD34+ HSPC erythroid differentiation culture system. Type of data set: cell-based. The note with it: for Formation of BFU-E colonies: human CD34+ HSPC; for Erythroid cell expansion: human CD34+ HSPC from healthy donors.
Data set [6] has as its system murine BFU-Es. Put plainly: BFU-E colony formation assay of cultured murine BFU-Es. Type of data set: cell-based, mouse. The note with it: colonies counted on day 9 of colony formation assay. The gist of the method: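 BFU-Es (lin−Ter119−CD16/CD32−Sca-1−CD41−c-Kit+CD71/Cd24a10%low) are FACS-sorted from E14.5 C57bl/6 fetal liver. Cells are then plated in MethoCult SF M3436, and colonies are counted on day 9. Nine distinct samples; one-tailed t test.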

The next data set deals with BFU-Es. Description: cAMP assay in BFU-Es. Type of data set: cell-based, mouse. The note with it: PD102807 3 nM, forskolin 10 μM, 45 min. The gist of the method: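 Sorted murine fetal-liver BFU-Es are exposed for 45 min to DMSO, 3 nM test compound, or 10 μM forskolin. Cells are lysed in 0.1 M HCl (20 min, room temperature) and cleared at 15,000g for 10 min. Samples are neutralized, acetylated, and run in a competitive cAMP immunoassay (antibody, then cAMP-HRP, 1 h each; HRP developer 1 h). The reaction is stopped with 1 M HCl and read at OD 450 nm.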
Background: cAMP levels reflect the balance of adenylyl cyclase and phosphodiesterase activity.

The test system of the next data set is CFU-E. Put plainly: Mouse CFU-E culture system. In kind it is cell-based.
The target in data set [7] is human recombinant CHRM4 receptor (Homo sapiens, UniProt P08173). The note with it: protein binding assay, IC50 on CHRM1-5.
Chain of human recombinant CHRM4 receptor (P08173 whole entry): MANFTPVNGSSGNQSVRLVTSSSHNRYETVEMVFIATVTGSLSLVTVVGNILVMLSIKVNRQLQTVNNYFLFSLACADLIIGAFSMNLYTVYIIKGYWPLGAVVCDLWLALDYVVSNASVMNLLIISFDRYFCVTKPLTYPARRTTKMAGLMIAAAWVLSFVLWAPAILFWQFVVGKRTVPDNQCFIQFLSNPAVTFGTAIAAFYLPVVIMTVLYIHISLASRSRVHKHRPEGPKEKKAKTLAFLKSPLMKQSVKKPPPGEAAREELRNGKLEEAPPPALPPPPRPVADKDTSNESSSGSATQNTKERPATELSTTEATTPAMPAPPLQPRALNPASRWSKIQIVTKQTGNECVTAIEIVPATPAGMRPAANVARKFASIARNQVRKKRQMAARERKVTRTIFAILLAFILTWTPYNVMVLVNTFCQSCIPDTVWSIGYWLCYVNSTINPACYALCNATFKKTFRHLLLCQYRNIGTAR
Data set [8] has as its system CD34+ cells from patients with MDS. Description: Erythroid differentiation culture of CD34+ cells from patients with MDS. In kind it is cell-based, human. The gist of the method:
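MDS patient CD34+ cells (eight patients) are cultured in SFEM with rhSCF 20 ng/ml, rhIL-3 5 ng/ml, EPO 1 U/ml and dexamethasone 1 nM, with DMSO or 3 nM test compound. Read-outs: relative cell expansion, CD235a+ fraction by flow cytometry, annexin V apoptosis, and May-Grünwald–Giemsa cytospin morphology. One-tailed t test.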

Where a name gives a salt, the structure may show the parent alone. Read-outs that look alike come from different tables or passages of the source.

For the compound `CC[N+](C)(CC)CCOC(=O)C(O)(c1ccccc1)C1CCCCC1` (stereo not shown) [oxyphenonium bromide], the Maximal tolerated dose with C57bl/6 mice [1] (female, C57bl/6, mouse, 7 days) came to 50 mg/kg. Further, the “BFU-E self-renewal (splenic BFU-E colonies)” value (“BFU-E self-renewal” below) in [2] (MDS mice) is “promoted BFU-E self-renewal”. Further, the “Anti-anemia minimal effective dose” value in the data set on C57bl/6 mice [3] was 25 mg/kg. Also, the “BFU-E gene signature expression” value with murine BFU-Es [4] is “up-regulated a gene signature characteristic of BFU-Es”. In the data set on murine BFU-Es [5] (100 μM oxyphenonium bromide), the “BFU-E expansion and erythrocyte production” value is recorded as “prolonged expansion resulting in increased production of erythrocytes”. Further, in the data set on murine BFU-Es [5], the “Percentage of Ter119+ cells with or without compound” value is recorded as “no difference” and the BFU-E expansion result is listed as “triggered BFU-E expansion”. In addition, in the data set with human CD34+ HSPC, the “Formation of BFU-E colonies” value is “increased formation of BFU-E colonies” and the Erythroid cell expansion result was “expanded erythroid cells”. Moreover, in the data set on murine BFU-Es [6], the “Formation of BFU-E colonies” value was “increased formation of BFU-E colonies”.

Take `CCOC(=O)c1c(C)[nH]c2ccc3c(c12)CN1CCc2cc(OC)ccc2C1O3` (stereo not shown) [PD102807]: in the data set on BFU-Es, the “cAMP concentration in BFU-Es relative to DMSO” value is reported as “increased in concentration”. Also, in the data set on CFU-E, the CFU-E proliferation result was “no effect”. Besides, the Maximal tolerated dose with C57bl/6 mice [1] (mouse) came to 100 mg/kg. For the same compound, in data set [2] (MDS mice), the Tolerability in vivo result is on record as “well tolerated”; the “Weight loss, liver or kidney function” value is recorded as “no substantial effects”; the “White blood cell or platelet production” value is listed as “no influence”; the “BFU-E self-renewal” value is reported as “promoted BFU-E self-renewal”. Besides, in the data set on C57bl/6 mice [3], the “Anti-anemia minimal effective dose” value is recorded as 100 mg/kg. Further, the “Selectivity for CHRM4 over other muscarinic acetylcholine receptors” value in data set [7] was “selectively inhibits CHRM4 over other muscarinic acetylcholine receptors”. Besides, in the data set with murine BFU-Es [4], the “BFU-E gene signature expression” value was “up-regulated a gene signature characteristic of BFU-Es”. Besides, in the data set on murine BFU-Es [5], the “Percentage of Ter119+ cells with or without compound” value was “no difference” and the BFU-E expansion result is reported as “promoted BFU-E expansion at nanomolar concentrations”. Moreover, in the data set with human CD34+ HSPC, the “Formation of BFU-E colonies” value is given as “increased formation of BFU-E colonies” and the Erythroid cell expansion entry is reported as “expanded erythroid cells”. Moreover, in data set [8] (3 nM PD102807), the “Cell survival or differentiation with and without compound” value is given as “no difference”. In addition, in [8] (3 nM PD102807, eight patients), the “Production of erythroid cells” value was “increased production of erythroid cells”.

`CCCCCCOC(=O)[C@]1(O)C[C@@H]2O[C@@]1(C)n1c3ccccc3c3c4c(c5c6ccccc6n2c5c31)C(=O)NC4` [KT5720]: the “Effect on CHRM4 antagonist-induced BFU-E expansion” value in the data set with murine BFU-Es [5] (2 μM KT5720 with 3 nM PD102807, day 9) is given as “blocked CHRM4 antagonist–induced BFU-E expansion”.

As for `C=C[C@@]1(C)CC(=O)[C@]2(O)[C@@]3(C)[C@@H](O)CCC(C)(C)[C@@H]3[C@H](O)[C@H](OC(C)=O)[C@@]2(C)O1` [forskolin], the “cAMP concentration in BFU-Es relative to DMSO” value with BFU-Es is “increased in concentration”. In addition, the BFU-E expansion result in the data set with murine BFU-Es [5] is listed as “promoted BFU-E expansion”.

Regarding `Cc1ccccc1C(OCCN(C)C)c1ccccc1` (stereo not shown) [orphenadrine citrate], the “BFU-E self-renewal” value in data set [2] (MDS mice) is recorded as “promoted BFU-E self-renewal”. In data set [2] (mouse, in vivo), the Tolerability in vivo entry is “well tolerated” and the “White blood cell or platelet production” value is “no influence”. In addition, the “Anti-anemia minimal effective dose” value in the data set with C57bl/6 mice [3] was found to be 100 mg/kg. Also, in the data set with murine BFU-Es [5], the BFU-E expansion entry is recorded as “triggered BFU-E expansion”.
